Laboratory results: ChEMBL document CHEMBL1124627, “Long-acting dihydropyridine calcium antagonists. 3. Synthesis and structure-activity relationships for a series of 2-[(heterocyclylmethoxy)methyl] derivatives” (J Med Chem, 1989)

Experiments:
Rattus norvegicus = organism: Rattus norvegicus; experiment: Negative logarithm of molar concentration required to block calcium-induced contraction of potassium depolarized rat aorta by 50%; format: functional
[1] = molecular target: Voltage-dependent L-type calcium channel subunit alpha-1C (Rattus norvegicus, UniProt P22002); experiment: Selectivity for vascular (Ca pIC50) over cardiac (negative inotropy IC25) calcium channels; format: functional
Cavia porcellus = organism: Cavia porcellus; experiment: Negative logarithm of the molar concentration required to depress contraction in the Langendorff-perfused guinea pig heart by 25%.; format: functional
Canis familiaris = experiment: Coronary vasodilator activity in dogs, after administration of a dose of 150 micorg/kg intravenously; format: functional, Canis lupus familiaris
Procedure, shortened: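 Anesthetized beagle dogs fitted with catheters for blood pressure, left ventricular pressure and intravenous dosing. Coronary blood flow was measured by hydrogen clearance with platinum electrodes in the coronary sinus and femoral artery, and cardiac output by thermodilution. Coronary vascular resistance was derived from these measurements. A single intravenous dose was given, and the CVR fall was followed over time to assess duration of action.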

Voltage-dependent L-type calcium channel subunit alpha-1C, sequence (P22002 whole entry, the tested form may be a part): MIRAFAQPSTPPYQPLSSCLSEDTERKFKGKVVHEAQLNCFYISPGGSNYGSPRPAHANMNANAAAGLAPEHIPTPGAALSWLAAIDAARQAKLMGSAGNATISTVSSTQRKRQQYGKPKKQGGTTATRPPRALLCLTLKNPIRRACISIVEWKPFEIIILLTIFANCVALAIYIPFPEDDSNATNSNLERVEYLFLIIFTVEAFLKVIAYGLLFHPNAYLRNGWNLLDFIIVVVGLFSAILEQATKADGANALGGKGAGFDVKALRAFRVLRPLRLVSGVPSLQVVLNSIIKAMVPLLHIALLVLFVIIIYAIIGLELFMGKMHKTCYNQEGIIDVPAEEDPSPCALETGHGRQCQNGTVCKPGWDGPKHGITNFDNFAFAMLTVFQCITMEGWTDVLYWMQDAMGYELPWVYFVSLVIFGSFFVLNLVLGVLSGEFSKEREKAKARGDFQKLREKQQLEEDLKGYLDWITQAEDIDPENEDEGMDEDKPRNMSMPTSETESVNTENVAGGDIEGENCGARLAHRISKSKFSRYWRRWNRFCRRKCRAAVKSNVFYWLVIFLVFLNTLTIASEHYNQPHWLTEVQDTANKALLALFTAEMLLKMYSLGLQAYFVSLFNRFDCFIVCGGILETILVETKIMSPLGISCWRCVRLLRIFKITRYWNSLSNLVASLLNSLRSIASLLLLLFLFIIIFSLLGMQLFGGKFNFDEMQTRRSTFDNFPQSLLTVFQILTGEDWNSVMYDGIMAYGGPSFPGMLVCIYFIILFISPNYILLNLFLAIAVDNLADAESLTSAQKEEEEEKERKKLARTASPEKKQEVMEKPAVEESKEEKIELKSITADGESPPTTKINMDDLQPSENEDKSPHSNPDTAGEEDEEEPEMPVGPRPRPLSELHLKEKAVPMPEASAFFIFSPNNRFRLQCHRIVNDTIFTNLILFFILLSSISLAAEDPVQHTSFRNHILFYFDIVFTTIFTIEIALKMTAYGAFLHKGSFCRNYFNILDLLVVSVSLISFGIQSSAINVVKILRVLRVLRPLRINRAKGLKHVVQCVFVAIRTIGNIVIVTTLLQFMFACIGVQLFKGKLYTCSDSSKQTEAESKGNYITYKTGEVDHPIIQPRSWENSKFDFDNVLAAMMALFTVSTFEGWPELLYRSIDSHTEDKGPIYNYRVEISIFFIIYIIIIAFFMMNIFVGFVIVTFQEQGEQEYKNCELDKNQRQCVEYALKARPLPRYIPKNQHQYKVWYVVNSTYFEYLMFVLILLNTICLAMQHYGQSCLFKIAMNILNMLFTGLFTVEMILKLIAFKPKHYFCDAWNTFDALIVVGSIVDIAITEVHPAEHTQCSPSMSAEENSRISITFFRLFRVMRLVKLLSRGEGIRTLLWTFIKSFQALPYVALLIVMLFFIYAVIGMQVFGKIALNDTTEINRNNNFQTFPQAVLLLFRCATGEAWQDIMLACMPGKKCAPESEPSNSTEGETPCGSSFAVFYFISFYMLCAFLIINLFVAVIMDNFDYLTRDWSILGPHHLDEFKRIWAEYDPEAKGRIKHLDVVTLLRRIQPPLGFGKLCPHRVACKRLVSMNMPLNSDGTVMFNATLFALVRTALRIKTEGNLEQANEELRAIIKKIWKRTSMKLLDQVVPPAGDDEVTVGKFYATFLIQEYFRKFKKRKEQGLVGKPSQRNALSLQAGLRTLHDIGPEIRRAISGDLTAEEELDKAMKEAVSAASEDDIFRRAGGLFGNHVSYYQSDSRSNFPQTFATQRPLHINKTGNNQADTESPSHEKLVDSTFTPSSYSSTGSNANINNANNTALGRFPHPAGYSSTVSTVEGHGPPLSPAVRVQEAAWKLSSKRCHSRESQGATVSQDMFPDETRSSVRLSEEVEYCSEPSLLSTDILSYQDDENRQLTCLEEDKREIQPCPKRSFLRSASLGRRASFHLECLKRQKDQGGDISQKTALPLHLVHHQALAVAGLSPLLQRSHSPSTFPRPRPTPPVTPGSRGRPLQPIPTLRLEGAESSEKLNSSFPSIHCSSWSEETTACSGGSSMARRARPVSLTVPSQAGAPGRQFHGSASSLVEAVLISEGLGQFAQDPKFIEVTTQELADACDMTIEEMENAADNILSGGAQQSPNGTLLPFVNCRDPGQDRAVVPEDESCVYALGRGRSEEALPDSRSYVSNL

| IC50 (Rattus norvegicus) | Compound | Selectivity index [1] | pIC25 (Cavia porcellus) | Decrease (Canis familiaris) |
| --- | --- | --- | --- | --- |
| 3.16 nM | CCO/C(O)=C1\C(COCc2cc(=O)n(CCO)c(N)n2)=NC(C)=C(C(=O)OC)C1c1cccc(Cl)c1Cl (centres undefined) | 32 | 7 |  |
| 3.98 nM | CCO/C(O)=C1\C(COCc2cc(O)nc(CN3CCOCC3)n2)=NC(C)=C(C(=O)OC)C1c1cccc(Cl)c1Cl (centres undefined) | 32 | 6.9 |  |
|  | COC(=O)C1=C(C)NC(C)=C(C(=O)OC)C1c1ccccc1[N+](=O)[O-] [NIFEDIPINE] | 8 | 7.5 | 77% |
